ChEMBL document CHEMBL3112407 (Bioorg Med Chem Lett, 2014)

Experiments:
[1] = molecular target: Receptor tyrosine-protein kinase erbB-2 (Homo sapiens, UniProt P04626); assay: Inhibition of HER2 (unknown origin) after 10 mins
[2] = molecular target: T1, Epidermal growth factor receptor (Homo sapiens, UniProt P00533)
[3] = molecular target: T1, Epidermal growth factor receptor; format: cell-based, KB
[4] = cells; format: functional, cell-based; settings: Homo sapiens, Calu-3, 72 h
[5] = test system: A-431; assay: cells; format: functional, cell-based; settings: Homo sapiens, A-431, 72 h
[6] = test system: BT-474; assay: cells; format: functional, cell-based; settings: Homo sapiens, BT-474, 72 h
[7] = test system: NCI-H1975; assay: cells; format: functional, cell-based; settings: Homo sapiens, NCI-H1975, 72 h
[8] = test system: NCI-N87; assay: cells; format: functional, cell-based; settings: Homo sapiens, NCI-N87, 72 h
[9] = test system: NCI-H1975; assay: Ratio of gefitinib IC50 to compound IC50 for human NCI-H1975 cells; format: functional
How it was run: (§1)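 MTT growth assay: cells in ATCC-recommended medium with 10% FBS, seeded at 5.0 × 10³ cells/well, adhered overnight at 37 °C, 5% CO₂. Compound added, then 72 h incubation. MTT added for 4 h. Absorbance read at 550 nm, corrected at 690 nm. IC₅₀ from nonlinear regression of concentration–response data. Ratio is the reference-drug IC₅₀ over the compound IC₅₀ from this assay.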

[10] = test system: Calu-3; assay: Ratio of gefitinib IC50 to compound IC50 for human Calu3 cells; format: functional; how it was run: as §1
[11] = test system: BT-474; assay: Ratio of gefitinib IC50 to compound IC50 for human BT474 cells; format: functional; how it was run: as §1
[12] = test system: A-431; assay: Ratio of gefitinib IC50 to compound IC50 for human A431 cells; format: functional; how it was run: as §1
[13] = test system: NCI-H1975; assay: Ratio of erlotinib IC50 to compound IC50 for human NCI-H1975 cells; format: functional; how it was run: as §1
[14] = test system: NCI-N87; assay: Ratio of gefitinib IC50 to compound IC50 for human NCI-N87 cells; format: functional; how it was run: as §1
[15] = test system: Calu-3; assay: Ratio of erlotinib IC50 to compound IC50 for human Calu3 cells; format: functional; how it was run: as §1
[16] = test system: A-431; assay: Ratio of erlotinib IC50 to compound IC50 for human A431 cells; format: functional; how it was run: as §1
[17] = test system: BT-474; assay: Ratio of erlotinib IC50 to compound IC50 for human BT474 cells; format: functional; how it was run: as §1
[18] = test system: NCI-N87; assay: Ratio of erlotinib IC50 to compound IC50 for human NCI-N87 cells; format: functional; how it was run: as §1

T1 sequence (P00533 whole entry): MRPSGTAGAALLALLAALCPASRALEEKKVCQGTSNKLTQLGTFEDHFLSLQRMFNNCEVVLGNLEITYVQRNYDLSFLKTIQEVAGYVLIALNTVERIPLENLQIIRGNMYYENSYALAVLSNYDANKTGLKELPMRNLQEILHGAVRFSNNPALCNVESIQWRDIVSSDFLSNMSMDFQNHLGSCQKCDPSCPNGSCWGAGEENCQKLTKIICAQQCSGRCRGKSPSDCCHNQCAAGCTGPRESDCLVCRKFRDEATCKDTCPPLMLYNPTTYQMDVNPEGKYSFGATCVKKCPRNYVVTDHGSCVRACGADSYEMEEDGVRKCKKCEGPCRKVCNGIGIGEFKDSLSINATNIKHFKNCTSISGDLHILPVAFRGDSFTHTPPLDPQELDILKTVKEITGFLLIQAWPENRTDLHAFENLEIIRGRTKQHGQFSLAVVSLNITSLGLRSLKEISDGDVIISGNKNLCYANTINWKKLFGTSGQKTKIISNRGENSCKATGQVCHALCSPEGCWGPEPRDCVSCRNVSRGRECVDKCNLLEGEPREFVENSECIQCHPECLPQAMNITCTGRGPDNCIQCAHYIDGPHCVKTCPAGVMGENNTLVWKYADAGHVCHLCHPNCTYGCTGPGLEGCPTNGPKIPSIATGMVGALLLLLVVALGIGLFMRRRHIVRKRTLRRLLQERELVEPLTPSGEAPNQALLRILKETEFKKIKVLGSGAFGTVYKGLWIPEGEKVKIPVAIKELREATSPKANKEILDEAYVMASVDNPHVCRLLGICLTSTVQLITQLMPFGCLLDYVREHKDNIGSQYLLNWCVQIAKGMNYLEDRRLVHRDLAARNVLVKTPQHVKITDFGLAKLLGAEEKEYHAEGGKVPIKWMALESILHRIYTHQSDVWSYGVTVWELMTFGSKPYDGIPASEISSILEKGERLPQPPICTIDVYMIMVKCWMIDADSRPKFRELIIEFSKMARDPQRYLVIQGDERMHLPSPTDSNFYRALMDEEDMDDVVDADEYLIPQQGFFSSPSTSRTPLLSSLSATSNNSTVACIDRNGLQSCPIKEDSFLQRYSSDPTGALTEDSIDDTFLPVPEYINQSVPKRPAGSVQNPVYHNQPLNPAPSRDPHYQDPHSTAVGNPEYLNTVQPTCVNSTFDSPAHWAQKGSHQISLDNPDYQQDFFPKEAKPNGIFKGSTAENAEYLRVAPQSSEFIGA
Sequence of Receptor tyrosine-protein kinase erbB-2 (P04626 whole entry): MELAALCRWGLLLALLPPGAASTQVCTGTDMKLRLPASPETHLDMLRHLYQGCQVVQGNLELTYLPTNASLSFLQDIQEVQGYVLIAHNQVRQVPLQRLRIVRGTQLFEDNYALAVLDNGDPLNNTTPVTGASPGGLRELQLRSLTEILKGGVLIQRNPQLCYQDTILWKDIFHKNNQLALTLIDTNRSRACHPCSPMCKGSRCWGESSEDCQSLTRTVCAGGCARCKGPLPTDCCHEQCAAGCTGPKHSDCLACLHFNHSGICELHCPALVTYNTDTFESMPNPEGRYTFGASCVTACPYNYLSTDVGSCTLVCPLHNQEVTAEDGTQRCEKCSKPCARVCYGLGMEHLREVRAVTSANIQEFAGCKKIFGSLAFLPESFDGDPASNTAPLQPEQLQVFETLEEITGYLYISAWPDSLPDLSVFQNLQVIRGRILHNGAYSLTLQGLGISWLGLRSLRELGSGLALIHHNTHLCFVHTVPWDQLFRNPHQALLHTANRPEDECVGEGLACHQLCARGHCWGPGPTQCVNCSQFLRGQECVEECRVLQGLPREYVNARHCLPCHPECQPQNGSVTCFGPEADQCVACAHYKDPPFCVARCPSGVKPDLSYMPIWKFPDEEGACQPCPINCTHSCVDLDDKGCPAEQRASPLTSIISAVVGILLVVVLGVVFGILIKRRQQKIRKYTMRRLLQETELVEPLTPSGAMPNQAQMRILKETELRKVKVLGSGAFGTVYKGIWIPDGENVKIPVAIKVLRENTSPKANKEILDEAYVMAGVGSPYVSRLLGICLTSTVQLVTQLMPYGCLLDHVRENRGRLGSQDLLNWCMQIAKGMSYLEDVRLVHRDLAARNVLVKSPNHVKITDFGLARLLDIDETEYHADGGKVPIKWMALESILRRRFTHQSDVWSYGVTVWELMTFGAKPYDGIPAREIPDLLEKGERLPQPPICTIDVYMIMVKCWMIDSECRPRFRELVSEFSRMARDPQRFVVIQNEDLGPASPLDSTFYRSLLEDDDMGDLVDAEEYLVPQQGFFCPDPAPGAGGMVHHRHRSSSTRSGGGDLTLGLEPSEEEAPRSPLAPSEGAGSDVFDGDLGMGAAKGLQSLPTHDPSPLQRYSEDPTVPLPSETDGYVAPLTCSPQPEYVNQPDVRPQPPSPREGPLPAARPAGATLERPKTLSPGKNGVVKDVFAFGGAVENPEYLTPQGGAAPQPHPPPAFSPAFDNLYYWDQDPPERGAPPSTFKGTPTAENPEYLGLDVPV

Compound | IC50 [1] [nM] | IC50 [2] [nM] | IC50 [3] [nM] | IC50 [4] [nM] | IC50 [5] [nM] | IC50 [6] [nM] | IC50 [7] [nM] | IC50 [8] [nM] | Ratio IC50 [9] | Ratio IC50 [10] | Ratio IC50 [11] | Ratio IC50 [12] | Ratio IC50 [13] | Ratio IC50 [14] | Ratio IC50 [15] | Ratio IC50 [16] | Ratio IC50 [17] | Ratio IC50 [18]
C#Cc1cccc(Nc2ncnc3cc4c(cc23)N(C(=O)/C=C/CN2CCOCC2)CCO4)c1 | 930 | 12 | 640 | 1010 | 530 | 1390 | 770 | 600 |  |  |  |  |  |  |  |  |  | 
C#Cc1cccc(Nc2ncnc3cc4c(cc23)N(C(=O)/C=C/CN2CCN(C)CC2)CCO4)c1 | 1110 | 16 | 780 | 2060 | 480 | 1330 | 1460 | 220 |  |  |  |  |  |  |  |  |  | 
C#Cc1cccc(Nc2ncnc3cc4c(cc23)N(C(=O)/C=C/CN2CCCCC2C)CCO4)c1 (stereo not given) | 290 |  |  | 950 | 690 | 1150 | 1230 | 270 |  |  |  |  |  |  |  |  |  | 
C#Cc1cccc(Nc2ncnc3cc4c(cc23)N(C(=O)/C=C/CN2CCCCC2)CCCO4)c1 |  |  | > 10000 | > 10000 | > 10000 | > 10000 | 8590 | > 10000 |  |  |  |  |  |  |  |  |  | 
C#Cc1cccc(Nc2ncnc3cc4c(cc23)N(C(=O)/C=C/CN2CCN(C)CC2)CCCO4)c1 |  |  | > 10000 | > 10000 | > 10000 | > 10000 | > 10000 | > 10000 |  |  |  |  |  |  |  |  |  | 
C#Cc1cccc(Nc2ncnc3cc4c(cc23)N(C(=O)/C=C/CN2CCCCC2C)CCCO4)c1 (stereo not given) |  |  | > 10000 | > 10000 | > 10000 | > 10000 | > 10000 | > 10000 |  |  |  |  |  |  |  |  |  | 
C#Cc1cccc(Nc2ncnc3cc4c(cc23)N(C(=O)/C=C/CN2CCCC2)CCCO4)c1 |  |  | > 10000 | > 10000 | 1820 | > 10000 | 1740 | > 10000 |  |  |  |  |  |  |  |  |  | 
C#Cc1cccc(Nc2ncnc3cc4c(cc23)N(C(=O)/C=C/CN2CCOCC2)CCCO4)c1 |  |  | > 10000 | > 10000 | > 10000 | > 10000 | > 10000 | > 10000 |  |  |  |  |  |  |  |  |  | 
C#Cc1cccc(Nc2ncnc3cc4c(cc23)N(C(=O)/C=C/CN2CCC(C)CC2)CCO4)c1 | 330 | 5 | 82 | 1670 | 400 | 1380 | 890 | 250 |  |  |  |  |  |  |  |  |  | 
C#Cc1cccc(Nc2ncnc3cc4c(cc23)N(C(=O)/C=C/CN2CCC(C)CC2)CCCO4)c1 |  |  | > 10000 | > 10000 | > 10000 | > 10000 | > 10000 | > 10000 |  |  |  |  |  |  |  |  |  | 
C#Cc1cccc(Nc2ncnc3cc4c(cc23)N(C(=O)/C=C/CN2CCCCC2)CCO4)c1 | 290 | 4 | 42 | 550 | 340 | 870 | 870 | 160 |  |  |  |  |  |  |  |  |  | 

Continued, in another order:

IC50 [1] [nM] | IC50 [2] [nM] | IC50 [3] [nM] | IC50 [4] [nM] | IC50 [5] [nM] | IC50 [6] [nM] | IC50 [7] [nM] | IC50 [8] [nM] | Compound | Ratio IC50 [9] | Ratio IC50 [10] | Ratio IC50 [11] | Ratio IC50 [12] | Ratio IC50 [13] | Ratio IC50 [14] | Ratio IC50 [15] | Ratio IC50 [16] | Ratio IC50 [17] | Ratio IC50 [18]
230 | 3 | 60 | 710 | 110 | 330 | 320 | 120 | C#Cc1cccc(Nc2ncnc3cc4c(cc23)N(C(=O)/C=C/CN2CCCC2)CCO4)c1 |  |  |  |  |  |  |  |  |  | 
250 | 3 | 46 | 140 | 230 | 240 | 300 | 46 | C#Cc1cccc(Nc2ncnc3cc4c(cc23)N(C(=O)/C=C/CN(C)C)CCO4)c1 | 33 | 7.1 | 1.5 | 2.4 | 18 | 22 | 6.6 | 3.3 | > 42 | > 210
 |  | > 10000 | > 10000 | 2160 | > 10000 | > 10000 | > 10000 | C#Cc1cccc(Nc2ncnc3cc4c(cc23)N(C(=O)/C=C/CN(CC)CC)CCCO4)c1 |  |  |  |  |  |  |  |  |  | 
 |  | > 10000 | > 10000 | 1750 | > 10000 | 1860 | > 10000 | C#Cc1cccc(Nc2ncnc3cc4c(cc23)N(C(=O)/C=C/CN(C)C)CCCO4)c1 |  |  |  |  |  |  |  |  |  | 
250 | 5 | 42 | 350 | 190 | 550 | 680 | 150 | C#Cc1cccc(Nc2ncnc3cc4c(cc23)N(C(=O)/C=C/CN(CC)CC)CCO4)c1 |  |  |  |  |  |  |  |  |  | 
